According to ChEMBL document CHEMBL1926607 (J Med Chem, 2011):
One block for each molecule: values may come before it. Active and inactive are the calls of the source. No cut-off for these calls is given here.

Key:
[1] = target: T1, 5-hydroxytryptamine receptor 1A (Rattus norvegicus, UniProt P19327); assay: Displacement of [3H]-8-OH-DPAT from 5-HT1A receptor in Sprague-Dawley albinus rat cerebral cortex membranes after 15 mins; format: cell membranes, Membrane
T1 sequence (P19327 whole entry): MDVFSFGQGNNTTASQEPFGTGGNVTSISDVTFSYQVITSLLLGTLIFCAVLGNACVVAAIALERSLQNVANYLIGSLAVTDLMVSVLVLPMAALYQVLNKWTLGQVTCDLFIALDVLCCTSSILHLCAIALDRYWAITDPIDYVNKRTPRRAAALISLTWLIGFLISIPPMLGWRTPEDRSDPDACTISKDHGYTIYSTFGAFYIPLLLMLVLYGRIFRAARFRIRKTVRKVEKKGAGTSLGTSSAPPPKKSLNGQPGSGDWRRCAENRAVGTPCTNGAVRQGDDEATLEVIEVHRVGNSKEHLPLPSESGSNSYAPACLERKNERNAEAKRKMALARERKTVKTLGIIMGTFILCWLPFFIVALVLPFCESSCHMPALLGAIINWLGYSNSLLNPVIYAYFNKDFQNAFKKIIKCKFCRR

[2] = target: T2, 5-hydroxytryptamine receptor 1A (Homo sapiens) (UniProt P08908); assay: Partial agonist activity at human 5HT1A receptor expressed in human HeLa cells assessed as inhibition of forskolin-stimulated cAMP production pretreated 20 mins before forskolin challenge measured after 2 hrs by RIA; format: functional, cell-based
T2 sequence (whole entry): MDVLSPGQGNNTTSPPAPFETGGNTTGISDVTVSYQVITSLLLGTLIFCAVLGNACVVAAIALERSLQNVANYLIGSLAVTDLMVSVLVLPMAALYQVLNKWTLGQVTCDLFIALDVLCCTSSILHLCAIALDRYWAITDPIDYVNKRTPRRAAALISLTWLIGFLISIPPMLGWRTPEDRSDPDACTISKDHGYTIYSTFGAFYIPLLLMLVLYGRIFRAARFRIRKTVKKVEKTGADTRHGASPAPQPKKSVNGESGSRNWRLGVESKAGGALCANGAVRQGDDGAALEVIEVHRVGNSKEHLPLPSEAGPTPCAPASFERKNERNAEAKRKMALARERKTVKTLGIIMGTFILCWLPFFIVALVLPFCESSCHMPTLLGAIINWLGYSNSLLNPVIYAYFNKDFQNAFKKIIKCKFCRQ
In short: (§1)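 HeLa cells stably expressing the h5-HT1AR, grown in DMEM with 2 mM glutamine, 1 mM pyruvate and 10% heat-inactivated FCS, and used after 2–3 days at about 7.5 × 10^4 cells/well. After a PBS wash, cells were incubated 10 min in PBS with 0.5 mM isobutylmethylxanthine and 10 μM forskolin, with or without compound. The reaction was stopped with ice-cold ethanol, extracted 2 h and lyophilized; cAMP was measured by RIA.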

[3] = target: 5-hydroxytryptamine receptor 2A (Rattus norvegicus, UniProt P14842); assay: Displacement of [3H]ketanserin from 5HT2A receptor in Sprague-Dawley albinus rat frontal cortex membranes after 15 mins; format: cell membranes, Membrane
Chain of 5-hydroxytryptamine receptor 2A (P14842 whole entry): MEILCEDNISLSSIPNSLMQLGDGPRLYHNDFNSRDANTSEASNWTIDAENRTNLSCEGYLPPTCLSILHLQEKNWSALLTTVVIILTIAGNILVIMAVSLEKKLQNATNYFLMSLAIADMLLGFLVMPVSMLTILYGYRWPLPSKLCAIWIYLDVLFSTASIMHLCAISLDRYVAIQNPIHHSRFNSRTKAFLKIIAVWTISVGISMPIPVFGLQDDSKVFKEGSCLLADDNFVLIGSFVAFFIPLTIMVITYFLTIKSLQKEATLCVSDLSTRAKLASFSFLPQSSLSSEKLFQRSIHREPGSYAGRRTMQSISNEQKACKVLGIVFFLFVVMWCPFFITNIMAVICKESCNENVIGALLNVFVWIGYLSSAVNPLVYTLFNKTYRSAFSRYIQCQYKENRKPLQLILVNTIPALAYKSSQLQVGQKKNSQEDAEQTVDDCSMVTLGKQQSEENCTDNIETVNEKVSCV
In short: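 Rat frontal cortex membranes (male Sprague–Dawley, 180–200 g). Nonspecific binding was set with 1 μM cinanserin.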

[4] = target: T2, 5-hydroxytryptamine receptor 1A (Homo sapiens); assay: Agonist activity at human 5HT1A receptor expressed in human HeLa cells assessed as inhibition of forskolin-stimulated cAMP production pretreated 20 mins before forskolin challenge measured after 2 hrs by RIA relative to control; format: functional, cell-based
[5] = target: T3, 5-hydroxytryptamine receptor 1A (Homo sapiens, UniProt P08908); assay: Agonist activity at human 5HT1A receptor expressed in human HeLa cells assessed as inhibition of forskolin-stimulated cAMP production […] measured after 2 hrs by RIA; format: functional, cell-based; in short: as §1
T3 sequence (P08908 whole entry): T2 sequence (whole entry)

[6] = target: 5-hydroxytryptamine receptor 4 (Rattus norvegicus, UniProt Q62758); assay: Displacement of [3H]GR113808 from 5HT4 receptor in Sprague-Dawley albinus rat striatal membranes after 30 mins by scintillation counting; format: cell membranes, Membrane
Chain of 5-hydroxytryptamine receptor 4 (Q62758 whole entry): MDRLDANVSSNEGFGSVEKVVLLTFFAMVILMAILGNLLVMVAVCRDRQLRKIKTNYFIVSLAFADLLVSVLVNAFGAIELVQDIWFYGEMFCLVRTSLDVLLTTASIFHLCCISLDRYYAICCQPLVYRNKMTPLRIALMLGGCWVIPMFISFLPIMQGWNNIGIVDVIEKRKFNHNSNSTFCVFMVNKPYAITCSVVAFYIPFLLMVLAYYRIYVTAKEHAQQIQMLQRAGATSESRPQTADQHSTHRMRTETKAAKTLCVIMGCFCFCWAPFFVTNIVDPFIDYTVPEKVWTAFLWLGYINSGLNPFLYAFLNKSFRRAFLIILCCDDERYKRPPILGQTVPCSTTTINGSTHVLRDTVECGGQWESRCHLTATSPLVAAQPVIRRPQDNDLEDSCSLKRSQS

[7] = target: T4, 5-hydroxytryptamine receptor 3A (Rattus norvegicus, UniProt P35563); assay: Displacement of [3H]-LY278584 from 5HT3 receptor in Sprague-Dawley albinus rat cerebral cortex membranes after 30 mins; format: cell membranes, Membrane
T4 sequence (P35563 whole entry): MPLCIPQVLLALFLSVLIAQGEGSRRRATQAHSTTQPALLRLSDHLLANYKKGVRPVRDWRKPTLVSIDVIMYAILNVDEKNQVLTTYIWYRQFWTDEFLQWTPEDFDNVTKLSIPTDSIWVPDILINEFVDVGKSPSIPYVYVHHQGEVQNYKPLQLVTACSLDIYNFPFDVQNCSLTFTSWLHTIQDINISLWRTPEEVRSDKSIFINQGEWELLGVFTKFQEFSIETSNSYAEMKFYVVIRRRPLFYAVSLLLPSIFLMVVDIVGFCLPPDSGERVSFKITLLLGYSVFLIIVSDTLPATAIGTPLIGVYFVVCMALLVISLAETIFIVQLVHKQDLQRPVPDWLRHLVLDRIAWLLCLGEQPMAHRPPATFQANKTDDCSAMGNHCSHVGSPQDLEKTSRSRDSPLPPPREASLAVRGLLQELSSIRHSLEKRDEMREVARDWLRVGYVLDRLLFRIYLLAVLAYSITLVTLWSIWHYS

[8] = target: 5-hydroxytryptamine receptor 7 (Rattus norvegicus, UniProt P32305); assay: Displacement of [3H]-5-CT from 5HT7 receptor in Sprague-Dawley albinus rat hyphalamic membranes after 120 mins; format: cell membranes, Membrane
Chain of 5-hydroxytryptamine receptor 7 (P32305 whole entry): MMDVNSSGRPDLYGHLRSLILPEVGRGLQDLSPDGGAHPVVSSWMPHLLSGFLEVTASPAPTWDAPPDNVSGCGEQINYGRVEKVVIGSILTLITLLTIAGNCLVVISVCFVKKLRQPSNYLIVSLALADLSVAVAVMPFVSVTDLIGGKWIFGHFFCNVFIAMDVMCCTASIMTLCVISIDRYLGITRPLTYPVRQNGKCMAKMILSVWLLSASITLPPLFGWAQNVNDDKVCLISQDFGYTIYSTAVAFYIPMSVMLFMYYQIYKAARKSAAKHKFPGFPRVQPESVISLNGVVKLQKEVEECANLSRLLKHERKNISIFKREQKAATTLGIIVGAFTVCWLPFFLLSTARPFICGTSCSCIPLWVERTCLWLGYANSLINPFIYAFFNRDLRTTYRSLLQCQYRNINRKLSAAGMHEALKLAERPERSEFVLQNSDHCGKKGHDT

D(2) dopamine receptor = D(2) dopamine receptor (Rattus norvegicus, UniProt P61169); assay: Displacement of [3H]spiperone from dopamine D2 receptor in Sprague-Dawley albinus rat striatal membranes after 15 mins; format: cell membranes, Membrane
Chain of D(2) dopamine receptor (P61169 whole entry): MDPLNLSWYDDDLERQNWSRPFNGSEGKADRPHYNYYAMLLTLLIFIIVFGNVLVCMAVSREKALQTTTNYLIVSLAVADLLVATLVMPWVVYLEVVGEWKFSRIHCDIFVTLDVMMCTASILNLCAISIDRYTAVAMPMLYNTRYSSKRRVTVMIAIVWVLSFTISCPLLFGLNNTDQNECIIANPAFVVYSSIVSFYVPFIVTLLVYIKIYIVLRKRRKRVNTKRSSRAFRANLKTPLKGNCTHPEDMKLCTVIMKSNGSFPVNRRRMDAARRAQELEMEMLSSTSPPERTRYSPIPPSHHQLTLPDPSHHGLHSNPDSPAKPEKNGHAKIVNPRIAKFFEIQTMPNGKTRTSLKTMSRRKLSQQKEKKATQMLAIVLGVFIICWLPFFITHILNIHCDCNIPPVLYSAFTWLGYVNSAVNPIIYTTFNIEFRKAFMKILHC

[9] = target: T5, Adrenergic receptor alpha-1 (Rattus norvegicus, UniProt P15823+P23944+P43140); assay: Displacement of [3H]prazosin from alpha1 adrenoceptor in Sprague-Dawley albinus rat cerebral cortex membranes after 30 mins; format: cell membranes, Membrane
T5 sequence (P15823 whole entry): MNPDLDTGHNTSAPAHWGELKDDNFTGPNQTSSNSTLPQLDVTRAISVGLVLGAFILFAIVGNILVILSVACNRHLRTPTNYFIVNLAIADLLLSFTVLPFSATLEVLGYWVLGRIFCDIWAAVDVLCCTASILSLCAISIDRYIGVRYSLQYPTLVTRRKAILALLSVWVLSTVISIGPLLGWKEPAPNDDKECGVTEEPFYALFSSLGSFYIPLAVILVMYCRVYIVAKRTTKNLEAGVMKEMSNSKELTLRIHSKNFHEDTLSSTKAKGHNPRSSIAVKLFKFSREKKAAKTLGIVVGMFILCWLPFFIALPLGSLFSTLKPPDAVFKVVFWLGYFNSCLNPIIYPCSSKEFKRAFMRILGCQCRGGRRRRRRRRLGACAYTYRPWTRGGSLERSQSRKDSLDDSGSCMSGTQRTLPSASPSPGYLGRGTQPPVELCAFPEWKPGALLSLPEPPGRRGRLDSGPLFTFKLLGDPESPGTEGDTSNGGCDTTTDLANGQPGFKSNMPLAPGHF
T5 sequence (P23944 whole entry): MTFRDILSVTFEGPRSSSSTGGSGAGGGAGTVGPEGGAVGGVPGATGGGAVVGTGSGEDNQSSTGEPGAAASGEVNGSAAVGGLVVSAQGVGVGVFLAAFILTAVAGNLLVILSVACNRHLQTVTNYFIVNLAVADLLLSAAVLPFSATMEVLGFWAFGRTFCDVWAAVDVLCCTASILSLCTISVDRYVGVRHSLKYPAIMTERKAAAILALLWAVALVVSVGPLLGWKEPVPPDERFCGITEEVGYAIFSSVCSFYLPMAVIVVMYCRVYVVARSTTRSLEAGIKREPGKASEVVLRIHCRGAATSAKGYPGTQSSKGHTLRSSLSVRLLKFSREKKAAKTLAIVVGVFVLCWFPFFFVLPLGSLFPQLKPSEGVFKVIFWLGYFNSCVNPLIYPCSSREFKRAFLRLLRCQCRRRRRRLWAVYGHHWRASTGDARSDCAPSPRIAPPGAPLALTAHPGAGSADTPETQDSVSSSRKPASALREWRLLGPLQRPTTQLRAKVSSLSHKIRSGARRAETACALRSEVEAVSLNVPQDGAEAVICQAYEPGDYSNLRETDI
T5 sequence (P43140 whole entry): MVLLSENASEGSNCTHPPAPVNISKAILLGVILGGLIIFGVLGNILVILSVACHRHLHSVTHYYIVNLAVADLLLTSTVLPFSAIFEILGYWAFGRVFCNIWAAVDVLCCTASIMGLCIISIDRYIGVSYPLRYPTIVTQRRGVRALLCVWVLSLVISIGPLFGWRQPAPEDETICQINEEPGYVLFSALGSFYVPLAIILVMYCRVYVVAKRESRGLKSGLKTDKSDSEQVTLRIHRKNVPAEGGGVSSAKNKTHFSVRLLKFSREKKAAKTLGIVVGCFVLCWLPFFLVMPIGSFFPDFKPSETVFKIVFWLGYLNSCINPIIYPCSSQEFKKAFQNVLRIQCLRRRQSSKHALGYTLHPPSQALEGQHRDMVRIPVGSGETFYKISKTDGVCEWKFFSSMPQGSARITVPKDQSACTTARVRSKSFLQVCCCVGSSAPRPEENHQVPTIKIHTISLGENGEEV
In short: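 Rat cerebral cortex membranes (about 250 μg protein; male Sprague–Dawley, 180–200 g) in 50 mM Tris-HCl with 10 mM MgCl2, pH 7.4. Incubation was 30 min at 25 °C with 0.2 nM [3H]prazosin and six competitor concentrations. Nonspecific binding was set with 10 μM phentolamine.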

Structure (SMILES): O=C1C2CCCN2C(=O)N1CCCCNCCc1ccccc1 (stereo unspecified)
Ki [1]: > 1 µM

Structure (SMILES): O=C1C2CCCN2C(=O)N1CCCNCC1CCc2ccccc2O1 (stereo unspecified)
Ki [1]: 0.0082 µM | EC50 [5]: 0.0233 µM | Ki [3]: > 1 µM | Emax [4]: 94.3%

Structure (SMILES): O=C1C2CCCN2C(=O)N1CCCCNCCc1ccccn1 (stereo unspecified)
Ki [1]: > 1 µM

Structure (SMILES): O=C1C2CCCN2C(=O)N1CCCCNCc1ccccc1 (stereo unspecified)
Ki [1]: > 1 µM

Structure (SMILES): O=C1C2CCCN2C(=O)N1CCCCNCc1ccco1 (stereo unspecified)
Ki [1]: > 1 µM

Structure (SMILES): O=C1C2CCCN2C(=O)N1Cc1cccc(CNCC2CCc3ccccc3O2)c1 (stereo unspecified)
Ki [3]: > 1 µM

Structure (SMILES): O=C1C2CCCN2C(=O)N1CCCCNCc1ccccn1 (stereo unspecified)
Ki [1]: > 1 µM

Structure (SMILES): O=C1C2CCCN2C(=O)N1CCCCNCCc1cccs1 (stereo unspecified)
Ki [1]: > 1 µM

Structure (SMILES): O=C1C2CCCN2C(=O)N1CCCCNCc1cccs1 (stereo unspecified)
Ki [1]: > 1 µM

Structure (SMILES): O=C1C2CCCN2C(=O)N1C/C=C\CNCC1CCc2ccccc2O1 (stereo unspecified)
Ki [1]: 0.114 µM

Structure (SMILES): O=C1C2CCCN2C(=O)N1CCCCNCCc1ccco1 (stereo unspecified)
Ki [1]: > 1 µM

Structure (SMILES): O=C1C2CCCN2C(=O)N1CC#CCNCC1CCc2ccccc2O1 (stereo unspecified)
Ki [1]: > 1 µM

More lines, now with the values ahead:

Ki [1]: 0.0024 µM | Activity [2]: Active | Ki [3]: > 1 µM | Emax [4]: 77.9%
Structure (SMILES): O=C1C2CCCCN2C(=O)N1CCCCNCC1CCc2ccccc2O1 (stereo unspecified)

Ki [1]: 0.0151 µM | Ki [3]: > 1 µM | Emax [4]: 89.6%
Structure (SMILES): O=C1CSC(=O)N1CCCCNCC1CCc2ccccc2O1 (stereo unspecified)

Ki [6]: > 1 µM | Ki [7]: > 1 µM | Ki [1]: 0.034 µM | Ki [8]: > 1 µM | Ki [3]: > 1 µM | Ki (D(2) dopamine receptor): > 1 µM | Ki [9]: 0.067 µM
Structure (SMILES): Cl.O=C1C2CCCCN2C(=O)CN1CCCCNCC1CCc2ccccc2O1 (stereo unspecified)

Ki [7]: > 1 µM | Ki (D(2) dopamine receptor): > 1 µM | Ki [9]: 0.099 µM
Structure (SMILES): Cl.O=C1C2CCCN2C(=O)N1CCCCNCCc1ccc2ccccc2c1 (stereo unspecified)

Ki [1]: > 1 µM
Structure (SMILES): O=C1C2CCCN2C(=O)N1CCCCNCc1cccc2ccccc12 (stereo unspecified)

Ki [1]: 0.013 µM | Ki [3]: > 1 µM | Emax [4]: 89.3%
Structure (SMILES): O=C1C2CSCN2C(=O)N1CCCCNCC1CCc2ccccc2O1 (stereo unspecified)

Ki [1]: 0.027 µM | Ki [3]: > 1 µM
Structure (SMILES): O=C1C2CCCN2C(=O)N1C/C=C/CNCC1CCc2ccccc2O1 (stereo unspecified)

EC50 [5]: 0.0259 µM | Ki [3]: > 1 µM | Emax [4]: 88.6%
Structure (SMILES): O=C1CSC(=O)N1CCCCCCCCNCC1CCc2ccccc2O1 (stereo unspecified)

Ki [6]: > 1 µM | Ki [7]: > 1 µM | Ki [8]: > 1 µM | Ki [3]: > 1 µM | Ki (D(2) dopamine receptor): > 1 µM | Ki [9]: > 1 µM
Structure (SMILES): Cl.O=C1C2CCCN2C(=O)N1CCCCNCCc1cccc2ccccc12 (stereo unspecified)

EC50 [5]: 0.0199 µM | Ki [3]: > 1 µM | Emax [4]: 87%
Structure (SMILES): O=C1CSC(=O)N1CCCCCCNCC1CCc2ccccc2O1 (stereo unspecified)

Ki [1]: 0.0059 µM | EC50 [5]: 0.0218 µM | Ki [3]: > 1 µM | Emax [4]: 91.2%
Structure (SMILES): O=C1C2CCCN2C(=O)N1CCCCCCNCC1CCc2ccccc2O1 (stereo unspecified)

Ki [1]: 0.0876 µM
Structure (SMILES): O=C1C2CCCN2C(=O)N1CCCCCCCCNCC1CCc2ccccc2O1 (stereo unspecified)

EC50 [5]: 0.0342 µM | Ki [3]: > 1 µM | Emax [4]: 94.8%
Structure (SMILES): O=C1CSC(=O)N1CCCCCNCC1CCc2ccccc2O1 (stereo unspecified)

Ki [1]: 0.028 µM | Ki [3]: > 1 µM
Structure (SMILES): O=C1C2CCCN2C(=O)N1Cc1ccc(CNCC2CCc3ccccc3O2)cc1 (stereo unspecified)

Ki [1]: 0.0129 µM | EC50 [5]: 0.157 µM | Ki [3]: > 1 µM | Emax [4]: 92.5%
Structure (SMILES): O=C1C2CCCN2C(=O)N1CCCCCNCC1CCc2ccccc2O1 (stereo unspecified)

Ki [1]: 0.049 µM | Ki [3]: > 1 µM
Structure (SMILES): O=C1C2CCCN2C(=O)N1CCCCNCc1ccc2ccccc2c1 (stereo unspecified)
